Test results as given in ChEMBL document CHEMBL1153955, “Indolylarylsulfones bearing natural and unnatural amino acids. Discovery of potent inhibitors of HIV-1 non-nucleoside wild type and resistant mutant strains reverse transcriptase and coxsackie B4 virus” (J Med Chem, 2009).

Assays:
[1] = tested on: Influenza B virus; assay: Antiviral activity against influenza B virus in MDCK cells assessed as reduction of virus-induced cytopathicity by visual cytopathic effect scoring method; format: functional, organism-based
[2] = tested on: Feline coronavirus; assay: Antiviral activity against Feline coronavirus in feline […] cells assessed as inhibition of virus-induced cytopathicity; format: functional, organism-based; settings: Alphacoronavirus 1
[3] = molecular target: Human immunodeficiency virus type 1 reverse transcriptase (Human immunodeficiency virus 1, UniProt Q72547, K103N); assay: Inhibition of HIV1 reverse transcriptase p66/p51 K103N mutant; settings: read-out: IC50
Procedure, shortened: (§1)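 Substrate was 0.5 µg poly(rA)/oligo(dT) 10:1 (0.3 µM 3′-OH ends) with 10 µM [³H]dTTP, at 37 °C. Acid-precipitable radioactivity was counted on GF/C filters after TCA washes.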

[4] = tested on: CCRF-CEM; assay: Antiproliferative activity against human CEM cells after 3 days; format: cell-based; settings: 72 h
Procedure, shortened: (§2)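 Cells seeded at 5 × 10⁴ to 7.5 × 10⁴ cells/200 µL with or without serial compound dilutions; incubated at 37 °C for 2 days (L1210) or 3 days (Molt4/C8, CEM). Cell numbers counted with a Coulter counter. CC₅₀ = concentration reducing proliferation by 50% versus untreated controls, read from plots of cell number (% of control) against concentration. Means of at least two independent experiments.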

[5] = Cytotoxicity against human HEL cells assessed as drug level causing microscopically detectable alteration of normal cell morphology after 3 days; format: cell-based
[6] = tested on: Punta Toro virus; assay: Antiviral activity against Punta Toro virus in african green monkey Vero cells assessed as protection against virus-induced cytopathicity; format: functional, organism-based
Procedure, shortened: (§3)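 Confluent cell monolayers inoculated with 100 CCID₅₀ virus. After 1-2 h adsorption, residual virus removed and cultures incubated with varying compound concentrations. Cytopathicity scored once it reached completion in untreated infected controls. EC₅₀ = dose reducing virus-induced cytopathogenicity by 50%.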

[7] = tested on: Influenza A virus H3N2; assay: Antiviral activity against influenza H3N2 virus in MDCK cells assessed as reduction of virus-induced cytopathicity by MTS method; format: functional, organism-based
[8] = tested on: Influenza A virus; assay: Antiviral activity against influenza H1N1 virus in MDCK cells assessed as reduction of virus-induced cytopathicity by visual cytopathic effect scoring method; format: functional, organism-based
[9] = molecular target: Human immunodeficiency virus type 1 reverse transcriptase (Human immunodeficiency virus 1, UniProt Q72547); assay: Inhibition of HIV1 reverse transcriptase p66/p51; settings: read-out: IC50
[10] = tested on: Sindbis virus; assay: Antiviral activity against Sindbis virus in african green monkey Vero cells assessed as protection against virus-induced cytopathicity; format: functional, organism-based; procedure, shortened: as §3
[11] = molecular target: Human immunodeficiency virus type 1 reverse transcriptase (Human immunodeficiency virus 1, UniProt Q72547, Y181I); assay: Inhibition of HIV1 reverse transcriptase p66/p51 Y181I mutant; settings: read-out: IC50; procedure, shortened: as §1
[12] = Cytotoxicity against MDCK cells assessed as drug level causing microscopically detectable alteration of normal cell morphology; format: cell-based, Canis lupus familiaris; settings: dog
[13] = tested on: Vesicular stomatitis virus; assay: Antiviral activity against VSV in human HEL cells assessed as protection against virus-induced cytopathicity; format: functional, organism-based
[14] = Cytotoxicity against human HeLa cells assessed as drug level causing microscopically detectable alteration of normal cell morphology after 3 days; format: cell-based
Procedure, shortened: (§4)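 Serial compound dilutions added to confluent HeLa or Vero monolayers. MCC = minimum concentration causing microscopically detectable alteration of cell morphology after 3 days of incubation.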

[15] = tested on: Vaccinia virus; assay: Antiviral activity against Vaccinia virus Lederle in human HEL cells assessed as protection against virus-induced cytopathicity; format: functional, organism-based; settings: Orthopoxvirus vaccinia
[16] = tested on: Human alphaherpesvirus 2; assay: Antiviral activity against HSV2 G in human HEL cells assessed as protection against virus-induced cytopathicity; format: functional, organism-based; settings: Human alphaherpesvirus 2, strain G; procedure, shortened: as §3
[17] = tested on: Influenza A virus; assay: Antiviral activity against influenza H1N1 virus in MDCK cells assessed as reduction of virus-induced cytopathicity by MTS method; format: functional, organism-based; settings: Influenza A virus, H1N1, MDCK
[18] = Cytotoxicity against MDCK cells by MTS assay; format: cell-based, Canis lupus familiaris; settings: dog
[19] = Antiproliferative activity against human Molt4/C8 cells after 3 days; format: cell-based; settings: MOLT-4, 72 h; procedure, shortened: as §2
[20] = tested on: Human respirovirus 3; assay: Antiviral activity against Parainfluenza virus type 3 in african green monkey Vero cells assessed as protection against virus-induced cytopathicity; format: functional, organism-based; settings: Human respirovirus 3, Vero; procedure, shortened: as §3
[21] = tested on: Mammalian orthoreovirus 1; assay: Antiviral activity against Reovirus 1 in african green monkey Vero cells assessed as protection against virus-induced cytopathicity; format: functional, organism-based; settings: Mammalian orthoreovirus 1, Vero; procedure, shortened: as §3
[22] = tested on: Felid alphaherpesvirus 1; assay: Antiviral activity against Feline herpesvirus in feline […] cells assessed as inhibition of virus-induced cytopathicity; format: functional, organism-based
[23] = tested on: Coxsackievirus B4; assay: Antiviral activity against Coxsackievirus B4 in human HeLa cells assessed as protection against virus-induced cytopathicity; format: functional, organism-based; settings: Enterovirus B; procedure, shortened: as §3
[24] = tested on: Human immunodeficiency virus 2; assay: Antiviral activity against HIV2 ROD in human CEM cells assessed as protection against virus-induced cytopathicity after 4 days; format: functional, organism-based; settings: Human immunodeficiency virus 2, ROD, CCRF-CEM, 96 h
Procedure, shortened: (§5)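 CEM cells (~3 × 10⁵ cells/mL) infected with ~100 CCID₅₀ per mL of HIV-1 (IIIB) or HIV-2 (ROD), then seeded into wells containing compound dilutions. After 4 days at 37 °C, syncytium (giant cell) formation was examined microscopically. EC₅₀ = concentration protecting CEM cells from HIV cytopathicity by 50%.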

[25] = Cytotoxicity against african green monkey Vero cells assessed as drug level causing microscopically detectable alteration of normal cell morphology after 3 days; format: cell-based; settings: chlorocebus sabaeus; procedure, shortened: as §4
[26] = molecular target: Human immunodeficiency virus type 1 reverse transcriptase (Human immunodeficiency virus 1, UniProt Q72547, L100I); assay: Inhibition of HIV1 reverse transcriptase p66/p51 L100I mutant; settings: read-out: IC50; procedure, shortened: as §1
[27] = tested on: Vesicular stomatitis virus; assay: Antiviral activity against VSV in human HeLa cells assessed as protection against virus-induced cytopathicity; format: functional, organism-based
[28] = tested on: Influenza A virus H3N2; assay: Antiviral activity against influenza H3N2 virus in MDCK cells assessed as reduction of virus-induced cytopathicity by visual cytopathic effect scoring method; format: functional, organism-based
[29] = tested on: Coxsackievirus B4; assay: Antiviral activity against Coxsackievirus B4 in african green monkey Vero cells assessed as protection against virus-induced cytopathicity; format: functional, organism-based; settings: Enterovirus B; procedure, shortened: as §3
[30] = tested on: Respiratory syncytial virus; assay: Antiviral activity against RSV Long in human HeLa cells assessed as protection against virus-induced cytopathicity; format: functional, organism-based; procedure, shortened: as §3
[31] = Cytotoxicity against feline CRFK cells by MTS assay; format: cell-based, Felis catus; settings: cat
[32] = tested on: Human immunodeficiency virus 1; assay: Antiviral activity against HIV1 3B in human CEM cells assessed as protection against virus-induced cytopathicity after 4 days; format: functional, organism-based; settings: Human immunodeficiency virus 1, 3B, CCRF-CEM, 96 h; procedure, shortened: as §5
[33] = tested on: Influenza B virus; assay: Antiviral activity against influenza B virus in MDCK cells assessed as reduction of virus-induced cytopathicity by MTS method; format: functional, organism-based
[34] = tested on: L1210; assay: Antiproliferative activity against mouse L1210 cells after 2 days; format: cell-based; settings: L1210, 48 h; procedure, shortened: as §2
[35] = tested on: Human alphaherpesvirus 1; assay: Antiviral activity against thymidine kinase deficient and acyclovir resistant HSV1 KOS in human HEL cells assessed as protection against virus-induced cytopathicity; format: functional, organism-based; settings: Human alphaherpesvirus 1, KOS
[36] = tested on: Human alphaherpesvirus 1; assay: Antiviral activity against HSV1 KOS in human HEL cells assessed as protection against virus-induced cytopathicity; format: functional, organism-based; settings: Human alphaherpesvirus 1, KOS

Structure (SMILES) | EC50 [1] [µM] | EC50 [2] [µM] | IC50 [3] [µM] | IC50 [4] [µM] | MCC at 72 h [5] [µM] | EC50 [6] [µM] | EC50 [7] [µM] | EC50 [8] [µM] | IC50 [9] [µM] | EC50 [10] [µM] | IC50 [11] [µM] | MCC [12] [µM] | EC50 [13] [µM] | MCC at 72 h [14] [µM] | EC50 [15] [µM] | EC50 [16] [µM] | EC50 [17] [µM] | CC50 [18] [µM] | IC50 [19] [µM] | EC50 [20] [µM] | further results
Cc1cc(C)cc(S(=O)(=O)c2c(C(=O)NC(C)C(N)=O)[nH]c3ccc(Br)cc23)c1 (centres undefined) | > 800 | > 4 | 0.509 | 10 | 20 | > 4 | > 800 | > 800 | 0.016 | > 4 | 1.81 | 4 | > 4 | 20 | > 4 | > 4 | > 800 | 1.7 | 8.7 | > 4 | EC50 [21]: > 4 µM; EC50 [22]: > 4 µM; EC50 [23]: 2 µM; EC50 [24]: > 10 µM; MCC at 72 h [25]: 20 µM; IC50 [26]: 0.041 µM; EC50 [27]: > 4 µM; EC50 [28]: > 800 µM; EC50 [29]: > 4 µM; EC50 [30]: 4 µM; CC50 [31]: 9.2 µM; EC50 [32]: 0.0019 µM; EC50 [33]: > 800 µM; IC50 [34]: 10 µM; EC50 [35]: > 4 µM; EC50 [36]: > 4 µM
Cc1cc(C)cc(S(=O)(=O)c2c(C(=O)NCC(N)=O)[nH]c3ccc(Cl)c(F)c23)c1 | > 4 | > 20 | 1.04 | 31 | 100 | > 20 | > 4 | > 4 | 0.025 | > 20 | 2.46 | 20 | > 20 | 100 | > 20 | > 20 | > 4 | 7.6 | 34 | > 20 | EC50 [21]: > 20 µM; EC50 [22]: > 20 µM; EC50 [23]: 9 µM; EC50 [24]: > 10 µM; MCC at 72 h [25]: > 100 µM; IC50 [26]: 0.319 µM; EC50 [27]: > 20 µM; EC50 [28]: > 4 µM; EC50 [29]: > 20 µM; EC50 [30]: 16 µM; CC50 [31]: 71 µM; EC50 [32]: 0.0031 µM; EC50 [33]: > 4 µM; IC50 [34]: 53 µM; EC50 [35]: > 20 µM; EC50 [36]: > 20 µM
Cc1cc(C)cc(S(=O)(=O)c2c(C(=O)NC(C)C(N)=O)[nH]c3ccc([N+](=O)[O-])cc23)c1 (centres undefined) | > 20 | > 20 | 0.362 | 66 | 100 | > 100 | > 20 | > 20 | 0.022 | > 100 | 4.21 | 100 | > 20 | > 100 | > 20 | > 20 | > 20 | 95.9 | 44 | > 100 | EC50 [21]: > 100 µM; EC50 [22]: > 20 µM; EC50 [23]: ≥ 20 µM; EC50 [24]: > 10 µM; MCC at 72 h [25]: > 100 µM; IC50 [26]: 0.209 µM; EC50 [27]: > 100 µM; EC50 [28]: > 20 µM; EC50 [29]: > 100 µM; EC50 [30]: > 100 µM; CC50 [31]: 82.1 µM; EC50 [32]: 0.0038 µM; EC50 [33]: > 20 µM; IC50 [34]: 96 µM; EC50 [35]: > 20 µM; EC50 [36]: > 20 µM
Cc1cc(C)cc(S(=O)(=O)c2c(C(=O)NC(C)C(N)=O)[nH]c3ccc(Cl)c(F)c23)c1 (centres undefined) | > 4 | > 20 | 1.52 | 21 | 100 | > 20 | > 4 | > 4 | 0.062 | > 20 | 6.28 | 20 | > 20 | 20 | > 20 | > 20 | > 4 | 6.5 | 22 | > 20 | EC50 [21]: > 20 µM; EC50 [22]: > 20 µM; EC50 [23]: > 4 µM; EC50 [24]: > 10 µM; MCC at 72 h [25]: 100 µM; IC50 [26]: 0.27 µM; EC50 [27]: > 4 µM; EC50 [28]: > 4 µM; EC50 [29]: 20 µM; EC50 [30]: > 4 µM; CC50 [31]: 51.4 µM; EC50 [32]: 0.0037 µM; EC50 [33]: > 4 µM; IC50 [34]: 30 µM; EC50 [35]: > 20 µM; EC50 [36]: > 20 µM
